Test results: PMC2911665 (The Journal of Cell Biology, 2010)
Substitutions are numbered along the chain they refer to. Values belong to the molecule of their own block, whether it stands above or below them. Where a SMILES comes first, the peptide text is derived from it. The star is where a group is joined. Cbz = O=C(OCc1ccccc1)*

Columns and labels:
[1] = test system: iNOS degradation in Spsb2T/+ BMDMs; assay: iNOS degradation in Spsb2T/+ BMDMs after LPS/IFN-γ stimulation and wash; type: cell-based, mouse; conditions: 10 µM MG-132 in fresh medium after wash
Summary of the method: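 Bone marrow macrophages (>95% CD11b+ after 6 d culture) from littermate controls, SPSB2-transgenic or SOCS-box-deleted transgenic mice, stimulated overnight with LPS/IFN-γ or left unstimulated. Washed, refed with medium ±10 µM MG-132 (proteasome inhibitor), lysed at set times after wash. Lysates run on SDS-PAGE, blotted with anti-iNOS, peroxidase secondary and ECL. Membranes stripped (0.1 M Gly, pH 2.9) and reprobed for tubulin as loading control.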

Y120A-SPSB2 (12–224) = target: T1, Y120A-SPSB2 (12–224) (mouse, UniProt O88838 12-224, Y120A); assay: ITC
T1 sequence (looked up): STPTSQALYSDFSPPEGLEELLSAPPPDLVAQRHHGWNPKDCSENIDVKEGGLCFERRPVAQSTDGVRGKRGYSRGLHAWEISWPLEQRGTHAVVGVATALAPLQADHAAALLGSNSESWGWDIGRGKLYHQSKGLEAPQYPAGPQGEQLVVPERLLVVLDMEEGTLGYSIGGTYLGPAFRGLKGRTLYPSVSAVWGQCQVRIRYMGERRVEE

[2] = target: T2, SPSB2 SPRY domain (residues 12–224) (mouse, UniProt O88838 12-224); assay: ITC
T2 sequence (looked up): T1 sequence (looked up) with A109Y

SPSB1 = SPSB1 binding to Par-4; ref Woo et al., 2006; cited from earlier work
SPSB2 = SPSB2 binding to Par-4; ref Woo et al., 2006; cited from earlier work

Molecule: CC(C)C[C@@H](C=O)NC(=O)[C@H](CC(C)C)NC(=O)[C@H](CC(C)C)NC(=O)OCc1ccccc1 [MG-132] (Cbz-Leu-Leu-Leu-aldehyde)
effect on enhanced iNOS degradation [1]: abrogated

Molecule: Ac-KEEKDINNNVKKT-NH2 [iNOS N-terminal peptide, wild type (Ac-KEEKDINNNVKKT-NH2)]
fold reduction of affinity against wild-type SPSB2 (12–224) (Y120A-SPSB2 (12–224)): ~5000 fold
Kd [2]: 13.3 ± 3 nM

Molecule: Ac-KEEKAINNNVKKT-NH2 [iNOS N-terminal peptide E (Ac-KEEKAINNNVKKT-NH2)]
Kd [2]: 21600 ± 750 nM

Molecule: Ac-KEEKDINANVKKT-NH2 [iNOS N-terminal peptide I (Ac-KEEKDINANVKKT-NH2)]
Kd [2]: 826 ± 20 nM

Molecule: Ac-KEEKDIQNNVKKT-NH2 [iNOS N-terminal peptide H (Ac-KEEKDIQNNVKKT-NH2)]
Kd [2]: 40500 nM

Molecule: Ac-KEEKDIANNVKKT-NH2 [iNOS N-terminal peptide G (Ac-KEEKDIANNVKKT-NH2)]
Kd [2]: 17200 nM

Molecule: Ac-KEEADINNNVKKT-NH2 [iNOS N-terminal peptide C (Ac-KEEADINNNVKKT-NH2)]
Kd [2]: 127 ± 23 nM

Molecule: Ac-KEEKDINNNAKAT-NH2 [iNOS N-terminal peptide N (Ac-KEEKDINNNAKAT-NH2)]
Kd [2]: 180 ± 39 nM

Molecule: Ac-KEEADINNNAKAT-NH2 [iNOS N-terminal peptide O (Ac-KEEADINNNAKAT-NH2)]
Kd [2]: 311 ± 37 nM

B1: Par-4: prostate apoptosis response protein 4, SPSB binding partner containing ELNNNL (human) (protein, UniProt Q96IZ0 1-340, looked up)
PRKC apoptosis WT1 regulator …: MATGGYRTSSGLGGSTTDFLEEWKAKREKMRAKQNPPGPAPPGGGSSDAAGKPPAGALGTPAAAAANELNNNLPGGAPAAPAVPGPGGVNCAVGSAMLTRAAPGPRRSEDEPPAASASAAPPPQRDEEEPDGVPEKGKSSGPSARKGKGQIEKRKLREKRRSTGVVNIPAAECLDEYEDDEAGQKERKREDAITQQNTIQNEAVNLLDPGSSYLLQEPPRTVSGRYKSTTSVSEEDVSSRYSRTDRSGFPRYNRDANVSGTLVSSSTLEKKIEDLEKEVVRERQENLRLVRLMQDKEEMIGKLKEEIDLLNRDLDDIEDENEQLKQENKTLLKVVGQLTR
Kd (SPSB1): 146 nM
Kd (SPSB2): 4700 nM

Further lines, results first:

Kd [2]: 56.8 ± 11.2 nM
Molecule: Ac-KEEKDINNNAKKT-NH2 [iNOS N-terminal peptide L (Ac-KEEKDINNNAKKT-NH2)]

Kd [2]: 23.5 ± 9.9 nM
Molecule: Ac-KEEKDANNNVKKT-NH2 [iNOS N-terminal peptide F (Ac-KEEKDANNNVKKT-NH2)]

Kd [2]: 65.4 ± 7.4 nM
Molecule: Ac-KEAADINNNVKKT-NH2 [iNOS N-terminal peptide D (Ac-KEAADINNNVKKT-NH2)]

Kd [2]: 29.8 ± 12.2 nM
Molecule: Ac-KEEKDINNNVKAT-NH2 [iNOS N-terminal peptide M (Ac-KEEKDINNNVKAT-NH2)]

Kd [2]: 14 ± 3 nM
Molecule: Ac-KEAKDINNNVKKT-NH2 [iNOS N-terminal peptide B (Ac-KEAKDINNNVKKT-NH2)]
